For 27 compounds, activation factor results are on record in PubChem BioAssay AID2805 (Sanford-Burnham Center for Chemical Genomics, 2010).

Screen size: about 330,000 compounds; about 780 (0.24%) were called active.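 Rule for the calls: active = activation factor of at least 2 at 20 µM; inactive = the rest.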 What follows is part of a selection rich in actives, with near analogues and random picks from the rest.

This test deals with intestinal alkaline phosphatase [Mus musculus]. Put plainly: activators of mouse IAP, primary screen, biochemical, luminescence, uHTS (AID 2805). The note with it: muIAP, CDP-Star luminescence, 30 min; at 10 µM; hits give high values; 1 = vehicle-only enzyme signal, 0 = enzyme-free wells. Put shortly: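 also added = chemiluminescent substrate CDP-Star | test system = mouse IAP enzyme | signal = chemiluminescence readout | compound = DMSO-dissolved test compounds | incubation = 30 min at room temperature | benchmarks = DMSO wells, no-enzyme wells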
Turning to `O=C(Nc1cccc(-c2cccc(Cl)c2)c1)C1CCN(C2CCC2)CC1`, the activation factor was 6.17 (active). `O=C(CCn1ccc([N+](=O)[O-])n1)Nc1nccs1`: the activation factor was 1.04 (inactive). Take `CCc1ccc(NC(=O)NC(C)c2ccc3c(c2)OCO3)cc1` (configuration not stated): the activation factor is 2.38 (active). On to `S=c1nccc(-c2cc(Cl)sc2Cl)[nH]1`, for which the activation factor was 1.08 (inactive).

Take `CCN(CC)N=Nc1cccc(NC(C)=O)c1`: the activation factor was 0.943 (inactive).

Take `COc1cccc(NC(=O)C2C(c3ccccc3)C2(Cl)Cl)c1` (configuration not stated): the activation factor was 2.76 (active). For `COC(=O)Cc1ccc(NC(=S)NCc2ccc(Cl)cc2)cc1`, the activation factor was 1.52 (inactive). Regarding `Cc1ccc(NC(=O)COC(=O)C2CC2)cc1S(=O)(=O)N1CCOCC1`, the activation factor was 1.01 (inactive). Consider `Cc1ccc(NC(=O)Nc2cc(-c3ccccc3)nn2C)cc1Cl`, for which the activation factor is 1.48 (inactive). To `O=C(CN1CCN(Cc2ccccc2)CC1)Nc1ccc(F)c(F)c1` belongs 1.1 (inactive). With `CCOc1ccc(C(CC(=O)O)NC(=O)Cc2ccccc2)cc1OC` (configuration not stated), the activation factor is 0.993 (inactive). To `CC1CCCN(C(C(=O)Nc2ccc(C(C)C)cc2)c2ccc3c(c2)OCO3)C1` (configuration not stated) belongs 2.25 (active); to `Cc1ccc(C)c(NC(=S)NNC(=S)Nc2ccc(C(C)C)cc2)c1`, 0.941 (inactive); to `Cc1cccc(NC(=S)NC23CN4CN(CN(C4)C2)C3)c1`, 0.962 (inactive). For the compound `O=C(CSc1nnc(Cn2cnc3ccccc32)o1)c1ccccc1`, the activation factor was 0.997 (inactive). Regarding `Cc1ccc(CN(C)Cc2cc(=O)oc3cc(C)c(Cl)cc23)cc1`, the activation factor was 0.989 (inactive).

In the case of `COc1ccc(OC)c(NC(=O)c2ccc3c(c2)CCN3S(C)(=O)=O)c1`, the activation factor is 0.846 (inactive). For the compound `S=C(NCc1cccs1)Nc1ccc(Cl)cc1`, the activation factor was 1.5 (inactive). As to `Cc1noc(C)c1CSc1nc2cc(S(=O)(=O)N3CCOCC3)ccc2o1`, the activation factor is 0.946 (inactive). `CN(c1cccc(NC(=O)Nc2ccc(Cl)cc2)c1)S(C)(=O)=O`: the activation factor is 2.3 (active). On to `Cc1ccc(NC(=S)NCc2ccccc2Cl)c(C)c1`, for which the activation factor was 1.27 (inactive). Turning to `CN(CC(=O)N1CCN(c2ccccc2)CC1)S(=O)(=O)c1cccs1`, the activation factor was 0.929 (inactive). For `CC(=O)Nc1ccc(NC(=O)CC2CCCC2)cc1`, the activation factor is 1.03 (inactive). Turning to `CC(=O)N1CCN(CC(=O)Nc2ccc(C)c(F)c2)CC1`, the activation factor was 1.06 (inactive). In the case of `C=C(Br)Cn1c(CCCC)nc2ccccc21`, the activation factor is 0.968 (inactive).

Regarding `COc1ccc(NC(=O)c2cc(-c3ccc(C)o3)nc3ccccc23)cc1`, the activation factor is 0.934 (inactive). With `Cc1cc(NC(=O)Nc2ccc(Cl)cc2)n(-c2ccccc2)n1`, the activation factor was 2.3 (active).
